The values that follow come from ChEMBL document CHEMBL6134766, “Design, synthesis, and evaluation of benzhydrylpiperazine-based novel dual COX-2/5-LOX inhibitors with anti-inflammatory and anti-cancer activity” (RSC Med Chem, 2025).

Where a name gives a salt, the structure may show the parent alone. Calls of active or inactive are those of the source. No cut-off for these calls is given here.

Assay [1] has as its system Rattus norvegicus. Nature of the assay: Cardio-protective activity in ISO-treated Wistar rat assessed as decrease in serum LDH level at 10 mg/kg, po. It is filed as functional, organism-based. The method, boiled down: (§1)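 Rats (n = 6/group) given ISO 100 mg kg−1 s.c., then oral test compound in 0.3% CMC; vehicle controls. Retro-orbital blood, serum separated at 4000 rpm, 4 °C, 10 min; LDH and CK-MB by commercial kits; mean ± SD.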

For assay [2], the system named is Rattus norvegicus. The assay is described as follows: Cardio-protective activity in ISO-treated Wistar rat assessed as decrease in serum CK-MB level at 10 mg/kg, po. Type of assay: functional, organism-based. In short, it runs like this: as §1
Assay [3] has as its system Rattus norvegicus. Nature of the assay: Anti-inflammatory activity in arachidonic acid-induced paw edema Wistar rat model assessed as protection against swelling thickness of paw at 10 mg/kg, po measured after 1 hr by digital vernier caliper (reference value: 0 %). It is filed as functional.
Assay [4] deals with Rattus norvegicus. Nature of the assay: Anti-inflammatory activity in arachidonic acid-induced paw edema Wistar rat model assessed as swelling thickness of paw at 10 mg/kg, po measured after 1 hr by digital vernier caliper (reference value: 6.51 +/- 0.37 millimeter). It is filed as functional.
Assay [5] deals with T1, Polyunsaturated fatty acid 5-lipoxygenase (Homo sapiens, UniProt P09917).
T1 sequence (P09917 whole entry): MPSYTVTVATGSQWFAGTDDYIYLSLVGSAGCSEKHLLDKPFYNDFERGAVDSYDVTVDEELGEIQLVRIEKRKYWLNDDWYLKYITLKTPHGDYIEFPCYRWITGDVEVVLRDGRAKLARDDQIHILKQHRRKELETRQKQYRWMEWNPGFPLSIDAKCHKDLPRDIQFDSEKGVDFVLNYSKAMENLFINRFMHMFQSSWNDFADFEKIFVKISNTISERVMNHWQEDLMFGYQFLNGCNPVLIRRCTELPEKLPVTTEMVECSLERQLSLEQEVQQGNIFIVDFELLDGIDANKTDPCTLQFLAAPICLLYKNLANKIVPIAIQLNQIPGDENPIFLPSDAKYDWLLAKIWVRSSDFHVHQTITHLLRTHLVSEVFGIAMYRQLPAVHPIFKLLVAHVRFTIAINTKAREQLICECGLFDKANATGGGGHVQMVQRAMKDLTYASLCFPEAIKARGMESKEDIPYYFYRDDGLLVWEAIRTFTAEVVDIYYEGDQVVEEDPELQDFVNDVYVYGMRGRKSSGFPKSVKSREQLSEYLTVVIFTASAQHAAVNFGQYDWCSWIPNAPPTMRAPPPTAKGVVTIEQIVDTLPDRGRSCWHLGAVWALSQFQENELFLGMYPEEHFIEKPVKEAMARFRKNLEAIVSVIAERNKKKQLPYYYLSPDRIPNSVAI
Nature of the assay: Inhibition of 5-LOX (unknown origin) using arachidonic acid as substrate preincubated for 5 mins followed by substrate addition measured after 10 mins by spectrophotometry.

Assay [6] concerns the target T2, Prostaglandin G/H synthase 1 (Ovis aries, UniProt P05979).
T2 sequence (P05979 whole entry): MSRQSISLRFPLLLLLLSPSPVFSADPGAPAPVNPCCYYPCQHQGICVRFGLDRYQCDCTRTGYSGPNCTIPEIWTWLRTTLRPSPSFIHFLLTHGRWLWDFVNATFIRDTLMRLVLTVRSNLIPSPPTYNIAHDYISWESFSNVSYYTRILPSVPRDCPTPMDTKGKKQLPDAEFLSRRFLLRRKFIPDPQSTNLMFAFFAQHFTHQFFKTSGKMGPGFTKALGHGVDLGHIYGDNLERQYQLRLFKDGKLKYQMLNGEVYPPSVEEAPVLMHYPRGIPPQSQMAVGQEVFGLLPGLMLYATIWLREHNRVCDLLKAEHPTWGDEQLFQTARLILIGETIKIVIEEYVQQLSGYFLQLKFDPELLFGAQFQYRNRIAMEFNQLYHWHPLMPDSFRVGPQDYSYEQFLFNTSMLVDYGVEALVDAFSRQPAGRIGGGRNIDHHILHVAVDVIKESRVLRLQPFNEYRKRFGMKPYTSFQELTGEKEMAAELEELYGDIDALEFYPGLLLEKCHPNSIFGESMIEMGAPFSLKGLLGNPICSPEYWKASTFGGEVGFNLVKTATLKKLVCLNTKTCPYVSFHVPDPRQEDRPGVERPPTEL
The assay is described as follows: Inhibition of ovine COX-1 using arachidonic acid as substrate in presence of hemin by TMPD reagent-based colorimetry.

The next assay has as its system COLO 205. Nature of the assay: Cytotoxicity against human COLO 205 cells assessed as growth inhibition incubated for 48 hrs by SRB assay. Particulars: COLO 205, 48 h.
Another assay has as its system MIA PaCa-2. The assay is described as follows: Cytotoxicity against human MIA PaCa-2 cells assessed as growth inhibition incubated for 48 hrs by SRB assay. Particulars: MIA PaCa-2, 48 h. On the technique in general: In SRB staining, fixed cells bind dye roughly in proportion to their protein.
The test system of another assay is A549. The assay is described as follows: Cytotoxicity against human A549 cells assessed as growth inhibition incubated for 48 hrs by SRB assay. Particulars: A549, 48 h.

For `Cc1ccc(-c2cc(C(F)(F)F)nn2-c2ccc(S(N)(=O)=O)cc2)cc1` [CELECOXIB], the outcome with Rattus norvegicus [1] and in the assay with Rattus norvegicus [2] was inactive. In addition, the Activity in the assay on Rattus norvegicus [3] was 72.59%; in the assay with Rattus norvegicus [4], 1.79 mm.

For the compound `CC(c1cc2ccccc2s1)N(O)C(N)=O` (configuration not stated) [ZILEUTON], the Activity with Rattus norvegicus [3] worked out at 47.95%; with Rattus norvegicus [4], 3.39 mm.

One may read the IC50 as the concentration that inhibits the measured activity by half. `O=[N+]([O-])c1cc(-c2nnc(CN3CCN(C(c4ccccc4)c4ccc(Cl)cc4)CC3)o2)cc([N+](=O)[O-])c1` (configuration not stated): the figures for the IC50 in [5] and in [6] were 18 µM and 37.7 µM, respectively.

Take `Fc1ccc(-c2nnc(CN3CCN(C(c4ccccc4)c4ccc(Cl)cc4)CC3)o2)cc1` (configuration not stated): the IC50 is 11.6 µM in [5] and 34.2 µM in assay [6].

For `Fc1ccc(-c2nnc(CN3CCN(C(c4ccccc4)c4ccc(Cl)cc4)CC3)o2)c(F)c1` (configuration not stated), the IC50 in assay [5] came to 9.33 µM; in assay [6] it was 34.8 µM.

For `Oc1cccc(-c2nnc(CN3CCN(C(c4ccccc4)c4ccc(Cl)cc4)CC3)o2)c1` (configuration not stated), the IC50 in assay [5] is 20.3 µM; in assay [6], 36.3 µM.

Regarding `FC(F)(F)c1ccc(-c2nnc(CN3CCN(C(c4ccccc4)c4ccc(Cl)cc4)CC3)o2)cc1` (configuration not stated), the figures for the IC50 in assay [5] and in assay [6] were 13.7 µM and 27 µM, respectively.

As for `N#Cc1ccc(-c2nnc(CN3CCN(C(c4ccccc4)c4ccc(Cl)cc4)CC3)o2)cc1` (configuration not stated), the IC50 stood at 13.5 µM in assay [5] and 25.5 µM in [6].

Turning to `O=[N+]([O-])c1ccccc1-c1nnc(CN2CCN(C(c3ccccc3)c3ccc(Cl)cc3)CC2)o1` (configuration not stated), the IC50 in assay [5] was determined as 13.5 µM; in [6], 29.9 µM.

On to `COc1ccc(-c2nnc(CN3CCN(C(c4ccccc4)c4ccc(Cl)cc4)CC3)o2)cc1` (configuration not stated), for which the values for the IC50 in assay [5] and in assay [6] were 10.3 µM and 34.5 µM, respectively.

As to `Fc1cc(F)c(-c2nnc(CN3CCN(C(c4ccccc4)c4ccc(Cl)cc4)CC3)o2)cc1F` (configuration not stated), the IC50 in assay [5] was 19.9 µM; in assay [6], 32.7 µM.

With `Clc1ccc(C(c2ccccc2)N2CCN(Cc3nnc(-c4ccc(Cl)cc4Cl)o3)CC2)cc1` (configuration not stated), the IC50 in assay [5] was 14.4 µM; in assay [6] it was 30.3 µM.

As for `Clc1ccc(C(c2ccccc2)N2CCN(Cc3nnc(-c4cccc(Cl)c4)o3)CC2)cc1` (configuration not stated), the IC50 turned out to be 16.2 µM in [5] and 32 µM in assay [6].

`N#Cc1cccc(-c2nnc(CN3CCN(C(c4ccccc4)c4ccc(Cl)cc4)CC3)o2)c1` (configuration not stated): the figures for the IC50 in assay [5] and in assay [6] were 15 µM and 23 µM, respectively.

Take `O=[N+]([O-])c1cc(-c2nnc(CN3CCN(C(c4ccccc4)c4ccc(Cl)cc4)CC3)o2)ccc1Cl` (configuration not stated): the IC50 in assay [5] came to 11.2 µM; in [6] it was 38.5 µM.

Regarding `FC(F)(F)Oc1ccc(-c2nnc(CN3CCN(C(c4ccccc4)c4ccc(Cl)cc4)CC3)o2)cc1` (configuration not stated), the IC50 was determined as 9.4 µM in [5] and 27.9 µM in assay [6].

Turning to `Oc1ccc(-c2nnc(CN3CCN(C(c4ccccc4)c4ccc(Cl)cc4)CC3)o2)cc1` (configuration not stated), the IC50 came out at 10.8 µM in [5] and 36.3 µM in assay [6].

In general, GI50 refers to the concentration that inhibits growth by half. Take `COc1cccc2c1C(=O)c1c(O)c3c(c(O)c1C2=O)C[C@@](O)(C(=O)CO)C[C@@H]3O[C@H]1C[C@H](N)[C@H](O)[C@H](C)O1` [DOXORUBICIN HYDROCHLORIDE]: the GI50 in the assay with COLO 205 came out at 0.1 µM; in the assay on MIA PaCa-2 it was 0.002 µM; with A549 it was 0.077 µM.

`COc1cccc(-c2nnc(CN3CCN(C(c4ccccc4)c4ccc(Cl)cc4)CC3)o2)c1` (configuration not stated): the half-inhibitory concentration (IC50) in [5] amounted to 15.3 µM; in [6] it was 36.3 µM.

As for `Cc1ccc(-c2nnc(CN3CCN(C(c4ccccc4)c4ccc(Cl)cc4)CC3)o2)cc1` (configuration not stated), the IC50 in assay [5] stood at 18.1 µM; in assay [6], 32.1 µM.

`Clc1ccc(C(c2ccccc2)N2CCN(Cc3nnc(-c4ccccc4)o3)CC2)cc1` (configuration not stated): the IC50 in assay [5] came out at 9.81 µM; in [6] it was 38.4 µM.

Take `Cc1cccc(-c2nnc(CN3CCN(C(c4ccccc4)c4ccc(Cl)cc4)CC3)o2)c1` (configuration not stated): the concentration for half-maximal inhibition (IC50) is 9.89 µM in assay [5] and 30.7 µM in [6].
